Consider seven molecules from ChEMBL document CHEMBL1134792, “Antimitotic antitumor agents: synthesis, structure-activity relationships, and biological characterization of N-aryl-N'-(2-chloroethyl)ureas as new selective alkylating agents” (J Med Chem, 2001).

The structures appear in SMILES notation. The source made the active and inactive calls. The rule behind the calls is not given here.

The test system of assay [1] is CHO. Put plainly: Dose required to inhibit cell growth was determined against CHO cell line. Type of assay: functional, cell-based. The following applies: Cricetulus griseus. Summed up:
(§1)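 Alamar Blue growth assay. (1–5) × 10^3 cells per well preincubated 24 h, then exposed to increasing drug concentrations for 72 h at 37 °C. Medium replaced with PBS containing 20% Alamar Blue, fluorescence read at 485/590 nm. IC50 is the dose inhibiting growth by 50%.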

In assay [2] the test system is P388. Briefly: Dose required to inhibit cell growth was determined against P388D1 cell line of murine lymphocytotic leukemia; NA= Not active represents IC50 >400 uM. The following applies: Mus musculus. Type of assay: functional, cell-based. Summed up:
(§2)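 Alamar Blue growth-inhibition assay. Cells ((1–5) × 10³ per well) were preincubated for 24 h, then exposed to increasing drug concentrations for 72 h at 37 °C. Alamar Blue (20%) was added and fluorescence read at ex 485 / em 590 nm. IC50 is the dose inhibiting growth by 50%. Means of ≥3 independent determinations.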

The test system of assay [3] is HT-29. Briefly: Dose required to inhibit cell growth was determined against HT-29 cell line of human adenocarcinoma; NA= Not active represents IC50 >400 uM. Type of assay: functional, cell-based. The method in brief: as §2
For assay [4], the system named is MDA-MB-231. Briefly: Dose required to inhibit cell growth was determined against MDA-MB-231 cell line of human non-hormone dependent breast carcinoma; NA= Not active represents IC50 >400 uM. Type of assay: functional, cell-based. The method in brief: as §2
In another assay the test system is L1210. Briefly: Dose required to inhibit cell growth was determined against L1210 cell line of murine lymphocytotic leukemia. The class given is functional, cell-based. The following applies: Mus musculus. Summed up:
as §1

Assay [5] concerns LoVo. Put plainly: Dose required to inhibit cell growth was determined against LoVo cell line of human adenocarcinoma; NA= Not active represents IC50 >400 uM. Type of assay: functional, cell-based. The method in brief:
as §2

For another assay, the system named is K562. Briefly: Dose required to inhibit cell growth was determined against K562 cell line of chronic myelogenous leukemia. Type of assay: functional, cell-based. The following applies: Homo sapiens. Summed up: as §1
Assay [6] has as its system MDA-MB-231. Put plainly: DNA damages caused in MDA-MB-231 cells after 2 hr exposure to a concentration of 400 uM. The class given is functional, Homo sapiens. Summed up: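 Growing MDA-MB-231 cells held 2 h at 37 °C in medium with or without 400 μM compound. Cells washed in cold PBS and lysed in Tris/SDS/EDTA/deferoxamine/proteinase K buffer. DNA isolated by salting out, then 3'-end labeled by T4 DNA polymerase nucleotide exchange. Incorporated radioactivity measured by dot filtration, expressed as dCps exchanged/ng DNA. Means ± SD, ≥3 determinations.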

Assay [7] deals with P388. Briefly: Dose required to inhibit cell growth was determined against P388D1 cell line of murine lymphocytotic leukemia. Type of assay: functional, cell-based. The following applies: Mus musculus. Summed up: as §1
Assay [8] deals with HT-29. Put plainly: Dose required to inhibit cell growth was determined against HT-29 cell line of human adenocarcinoma. The class given is functional, cell-based. Summed up: as §1
The subject of assay [9] is MDA-MB-231. Put plainly: Dose required to inhibit cell growth was determined against MDA-MB-231 cell line of human non-hormone dependent breast carcinoma. Type of assay: functional, cell-based. The method in brief: as §1
Assay [10] concerns MDA-MB-231. Put plainly: Beta tubulin alkylation activity in MDA-MB-231 cells. The class given is functional, Homo sapiens. Also on record: concentration or dose not given beside the values. Summed up: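 MDA-MB-231 cells (~5 × 10^6), exponentially growing, exposed to 30 μM compound for 24 h at 37 °C. Lysed in Laemmli buffer, run on 10% SDS-PAGE, immunoblotted with anti-β-tubulin (TUB 2.1, 1:500) and peroxidase anti-mouse secondary, ECL detection. Normal and alkylated band densities integrated to give % alkylated β-tubulin. Representative of three experiments.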

Assay [11] relates to LoVo. Briefly: Dose to inhibit cell growth determined against LoVo cell line of human adenocarcinoma. The class given is functional, cell-based. Summed up:
as §1

Assay [12] has as its system MDA-MB-231. Put plainly: Dose required to inhibit cell growth was determined against MDA-MB-231 cell line of human non-hormone dependent breast carcinoma; Not active represents IC50 >400 uM. Type of assay: functional, cell-based. Summed up: as §2
For assay [13], the system named is CHO. Briefly: Dose required to inhibit cell growth was determined against CHO cell line; Not active represents IC50 >400 uM. The class given is functional, cell-based. The following applies: Cricetulus griseus. Summed up: as §2
The subject of assay [14] is HT-29. Briefly: Dose required to inhibit cell growth was determined against HT-29 cell line of human adenocarcinoma; Not active represents IC50 >400 uM. Type of assay: functional, cell-based. Summed up:
as §2

Assay [15] deals with CHO. Briefly: Dose required to inhibit cell growth was determined against CHO cell line; NA= Not active represents IC50 >400 uM. Type of assay: functional, cell-based. The following applies: Cricetulus griseus. The method in brief:
as §2

Assay [16] can be described thus: Alkylating activity by using 4-(4-nitrobenzyl)-pyridine(NBP) colorimetric assay. The method in brief: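 NBP colorimetric assay. Drug at 400 nmol/mL in ethanol was mixed with 10% NBP in ethanol and 50 mM sodium acetate pH 4.3, then heated at 80 °C for 60, 90, 120 or 150 min. Samples were chilled and basified with KOH/ethanol, and A570 was read against a drug-free blank. The alkylation rate (A570/min) is the slope of a linear regression of absorbance vs time. Mean ± SD of ≥3 independent experiments.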

A short description of assay [17]: Glutathione activity was measured after incubation with a conc. of 500 uM. The method in brief:
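Cell-free thiol assay. GSH 500 µM with 1 mM EDTA and 500 µM drug (from 2% ethanol solution) in 0.1 M phosphate buffer pH 7.4, 60 min at room temperature. DTNB (0.133 mM) was then added and A412 read. Reported as % of no-drug control, in triplicate.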

In assay [18] the target is T1, Glutathione reductase, mitochondrial (Homo sapiens) (UniProt P00390).
T1 sequence (whole entry): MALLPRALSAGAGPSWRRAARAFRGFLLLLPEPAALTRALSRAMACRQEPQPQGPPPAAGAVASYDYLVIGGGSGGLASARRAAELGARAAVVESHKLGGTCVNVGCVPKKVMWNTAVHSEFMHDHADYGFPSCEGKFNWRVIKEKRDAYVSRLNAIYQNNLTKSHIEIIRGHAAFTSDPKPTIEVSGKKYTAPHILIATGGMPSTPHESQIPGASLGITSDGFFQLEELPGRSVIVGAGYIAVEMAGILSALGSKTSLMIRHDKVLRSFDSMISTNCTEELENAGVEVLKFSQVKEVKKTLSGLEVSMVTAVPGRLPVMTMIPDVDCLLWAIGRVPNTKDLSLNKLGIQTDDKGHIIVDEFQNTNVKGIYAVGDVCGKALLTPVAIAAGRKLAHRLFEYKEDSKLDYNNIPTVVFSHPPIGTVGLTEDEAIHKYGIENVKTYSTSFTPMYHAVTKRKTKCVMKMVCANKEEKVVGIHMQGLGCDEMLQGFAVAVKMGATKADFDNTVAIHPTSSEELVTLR
Briefly: Glutathione reductase activity was measured after incubation with a conc. of 500 uM. Type of assay: functional. Summed up: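 Purified glutathione reductase (0.016 U/mL) with 100 µM NADPH, 1 mM EDTA, 1 mg/mL BSA and 500 µM drug (from 2% ethanol solution) in 0.1 M phosphate pH 7.4, preincubated 60 min at 30 °C. GSSG was then added for 60 min at 30 °C. Activity is the […] over 3 min, as % of no-drug control, in triplicate.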

Regarding `O=C(NCCCl)Nc1cccc2c1CCCC2`, the IC50 (as a rule, the concentration at which inhibition is half-maximal) in the assay on CHO [1] was determined as 56 µM; with L1210, 55 µM; in the assay with K562, 76 µM. Further, the NA result in the assay with P388 [2], in the assay on HT-29 [3], in the assay on MDA-MB-231 [4] and in the assay with LoVo [5] was “inactive” each time.

With `O=C(NCCCl)Nc1ccc2ccccc2c1`, the half-inhibitory concentration (IC50) with CHO [1] is 7.2 µM; in the assay with P388 [7], 5.3 µM; in the assay with L1210 it was 3 µM; in the assay on HT-29 [8], 5.5 µM; with MDA-MB-231 [9], 6.1 µM; in the assay on LoVo [11], 6.2 µM. In the assay on K562, this molecule showed an IC50 of 3 µM. Besides, in the assay on MDA-MB-231 [6], the DNA damage is reported as 1.89 10e7 exchanged dCps (ng of DNA). This molecule also showed an Activity in the assay with MDA-MB-231 [10] of 47%.

Turning to `CCC(C)c1ccc(NC(=O)NC)cc1` (centres undefined), the NA entry in the assay on MDA-MB-231 [12], in the assay on CHO [13] and in the assay with HT-29 [14] was “inactive” each time. Besides, the IC50 amounted to 62 µM in the assay on L1210 and 142 µM in the assay with K562.

In the case of `Cc1cc(C)nc(NC(=O)NCCCl)c1`, the NA entry in the assay on P388 [2], in the assay with LoVo [5] and in the assay on CHO [15] was “inactive” throughout. The IC50 was found to be 144 µM with L1210, 50 µM with MDA-MB-231 [9] and 113 µM in the assay with K562.

Regarding `CNC(=O)Nc1ccc(C(C)C)cc1`, the NA entry in the assay on MDA-MB-231 [12], with CHO [13] and with HT-29 [14] was “inactive” in each case. The values for the IC50 in the assay with L1210 and in the assay with K562 were 135 µM and 198 µM, respectively.

Consider `CC(C)c1ccc(NC(=O)NCCCl)cc1`, for which the IC50 in the assay with CHO [1] stood at 3.2 µM; in the assay on P388 [7] it was 2.1 µM; with L1210 it was 1.2 µM; with HT-29 [8] it was 5 µM; with MDA-MB-231 [9], 2.5 µM; in the assay with LoVo [11] it was 1 µM. In addition, in the assay with K562, the IC50 was found to be 1.3 µM. For the same molecule, the Activity in assay [16] amounted to 3 A570 min-1; in assay [17], 100%; with MDA-MB-231 [10], 65%; in assay [18], 100%.

For the molecule `CCC(C)c1ccc(NC(=O)NCCCl)cc1` (centres undefined), the IC50 in the assay on CHO [1] was 4 µM; in the assay with P388 [7] it was 2.4 µM; with L1210, 1.3 µM; in the assay with HT-29 [8] it was 3.6 µM; with MDA-MB-231 [9], 3.1 µM; with LoVo [11], 2.2 µM. Half-maximal inhibition in the assay on K562 (IC50) required 1.3 µM. Moreover, the Activity in [16] amounted to 3.1 A570 min-1; in [17], 100%; with MDA-MB-231 [10], 76%; in assay [18] it was 100%.
